Experiments:
[1] = biological target: T1, Centromere-associated protein E (Homo sapiens, UniProt Q02224); experiment: Inhibition of human ATPase activity of CENP-E motor domain assessed as ADP production after 60 mins by ADP-Glo luminescence assay
[2] = Permeability of the compound at pH 7.4 by PAMPA; format: ADME; details: read-out: permeability
In short: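 Passive permeability measured in a parallel artificial membrane permeability assay (PAMPA) system at pH 7.4, reported in nm/sec.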

[3] = tested on: HeLa; experiment: Induction of mitotic arrest in human HeLa cells assessed as accumulation of phosphorylated histone H3 after 16 hrs by FACS analysis; format: functional, cell-based
In short: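 HeLa cells scored for phosphorylated histone H3 positive cell count (%) by FACS. EC50 is the concentration giving a response halfway between baseline and maximum p-HH3 positive count.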

[4] = biological target: T1, Centromere-associated protein E; experiment: Inhibition of ATPase activity of CENP-E motor domain (unknown origin) by high throughput screening assay

T1 sequence (Q02224 whole entry, the tested form may be a part): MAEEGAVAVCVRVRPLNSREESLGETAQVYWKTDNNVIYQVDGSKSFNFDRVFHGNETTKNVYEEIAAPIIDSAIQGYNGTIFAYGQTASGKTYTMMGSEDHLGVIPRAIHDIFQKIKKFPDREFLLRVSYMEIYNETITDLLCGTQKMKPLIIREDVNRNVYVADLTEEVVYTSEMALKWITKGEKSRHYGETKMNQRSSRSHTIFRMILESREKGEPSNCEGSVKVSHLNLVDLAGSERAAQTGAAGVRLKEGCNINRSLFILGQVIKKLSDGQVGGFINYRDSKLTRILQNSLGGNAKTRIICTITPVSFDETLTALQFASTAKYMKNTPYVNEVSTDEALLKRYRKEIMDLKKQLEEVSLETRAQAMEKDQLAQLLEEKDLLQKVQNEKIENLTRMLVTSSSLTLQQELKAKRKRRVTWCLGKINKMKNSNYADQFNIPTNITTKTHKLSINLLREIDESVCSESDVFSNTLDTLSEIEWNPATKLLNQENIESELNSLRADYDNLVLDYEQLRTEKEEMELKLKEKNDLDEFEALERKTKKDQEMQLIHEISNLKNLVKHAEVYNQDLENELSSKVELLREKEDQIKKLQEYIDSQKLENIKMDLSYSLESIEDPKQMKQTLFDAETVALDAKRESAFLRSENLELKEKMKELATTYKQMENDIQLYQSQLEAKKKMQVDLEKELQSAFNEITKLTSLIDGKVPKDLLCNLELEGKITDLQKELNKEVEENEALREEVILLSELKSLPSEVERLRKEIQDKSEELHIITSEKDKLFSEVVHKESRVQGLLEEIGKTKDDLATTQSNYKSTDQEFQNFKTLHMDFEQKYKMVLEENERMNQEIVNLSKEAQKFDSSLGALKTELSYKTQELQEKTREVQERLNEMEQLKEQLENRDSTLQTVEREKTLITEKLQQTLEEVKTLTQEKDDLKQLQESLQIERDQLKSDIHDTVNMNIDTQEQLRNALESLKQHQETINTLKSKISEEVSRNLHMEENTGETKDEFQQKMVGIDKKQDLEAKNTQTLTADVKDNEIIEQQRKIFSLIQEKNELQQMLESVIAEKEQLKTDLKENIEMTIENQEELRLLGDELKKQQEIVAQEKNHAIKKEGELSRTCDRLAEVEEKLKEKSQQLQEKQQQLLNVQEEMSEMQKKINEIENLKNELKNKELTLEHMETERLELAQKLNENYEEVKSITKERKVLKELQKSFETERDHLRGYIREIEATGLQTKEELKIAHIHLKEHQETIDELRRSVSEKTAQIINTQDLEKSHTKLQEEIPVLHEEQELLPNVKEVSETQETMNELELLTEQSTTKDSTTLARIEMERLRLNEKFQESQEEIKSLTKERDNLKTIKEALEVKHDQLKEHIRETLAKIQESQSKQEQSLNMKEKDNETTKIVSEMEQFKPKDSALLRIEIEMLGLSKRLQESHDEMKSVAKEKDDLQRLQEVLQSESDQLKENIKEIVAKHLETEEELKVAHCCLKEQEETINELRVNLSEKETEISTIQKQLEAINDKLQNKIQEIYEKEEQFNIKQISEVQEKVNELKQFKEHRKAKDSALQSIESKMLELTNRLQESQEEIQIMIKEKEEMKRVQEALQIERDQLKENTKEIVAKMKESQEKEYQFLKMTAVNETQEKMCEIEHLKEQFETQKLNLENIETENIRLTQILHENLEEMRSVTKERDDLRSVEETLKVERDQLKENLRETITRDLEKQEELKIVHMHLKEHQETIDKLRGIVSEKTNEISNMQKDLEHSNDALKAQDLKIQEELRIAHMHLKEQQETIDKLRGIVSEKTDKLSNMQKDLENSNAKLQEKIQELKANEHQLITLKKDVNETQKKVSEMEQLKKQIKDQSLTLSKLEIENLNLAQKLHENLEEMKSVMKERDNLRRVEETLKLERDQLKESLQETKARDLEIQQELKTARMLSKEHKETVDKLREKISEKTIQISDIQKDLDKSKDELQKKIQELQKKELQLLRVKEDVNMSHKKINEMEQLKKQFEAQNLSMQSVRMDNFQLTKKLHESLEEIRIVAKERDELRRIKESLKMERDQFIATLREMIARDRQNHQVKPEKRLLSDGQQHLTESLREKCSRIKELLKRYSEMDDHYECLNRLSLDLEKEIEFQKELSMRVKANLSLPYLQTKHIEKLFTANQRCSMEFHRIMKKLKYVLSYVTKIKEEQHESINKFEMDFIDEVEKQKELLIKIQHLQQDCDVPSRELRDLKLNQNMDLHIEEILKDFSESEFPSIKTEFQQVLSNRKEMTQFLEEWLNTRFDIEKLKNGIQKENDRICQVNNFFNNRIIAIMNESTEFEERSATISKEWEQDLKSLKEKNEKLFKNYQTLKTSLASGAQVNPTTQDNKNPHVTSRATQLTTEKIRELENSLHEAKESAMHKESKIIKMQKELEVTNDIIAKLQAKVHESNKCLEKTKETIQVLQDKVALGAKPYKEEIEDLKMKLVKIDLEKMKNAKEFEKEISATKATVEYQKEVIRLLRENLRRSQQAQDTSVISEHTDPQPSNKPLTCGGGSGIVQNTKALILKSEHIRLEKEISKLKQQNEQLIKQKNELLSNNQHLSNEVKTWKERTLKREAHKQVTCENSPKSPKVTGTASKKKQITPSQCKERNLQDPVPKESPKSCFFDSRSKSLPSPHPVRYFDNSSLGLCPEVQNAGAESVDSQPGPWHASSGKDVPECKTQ

Row | SMILES | IC50 [1] [nM] | other results
1 | CN(C)CCN(Cc1ccc(Cl)c(Cl)c1)C(=O)c1c(-c2ccc(F)cc2)c2cscc2c(=O)n1C | 100 | –
2 | Cc1c(C(=O)N(CCN(C)C)Cc2ccc(Cl)c(Cl)c2)n(-c2ccc(F)cc2)c2ccccc12 | 2100 | –
3 | CN(Cc1cc(C(F)(F)F)cc(C(F)(F)F)c1)C(=O)c1c(-c2ccc(F)cc2)c2cscc2c(=O)n1C | – | IC50 [4]: 2100 nM
4 | CN(C)CCN(Cc1ccc(Cl)c(Cl)c1)C(=O)c1cc2scc(Cl)c2n1-c1ccc(F)cc1 | 35 | –
5 | Cc1csc2cc(C(=O)N(CCN(C)C)Cc3ccc(Cl)c(Cl)c3)n(-c3ccc(F)cc3)c12 | 370 | –
6 | CN(C)CCN(Cc1ccc(Cl)c(Cl)c1)C(=O)c1c(-c2ccc(F)cc2)c2ccccc2n1C | 8500 | –
7 | CN(C)CCN(Cc1ccc(Cl)c(Cl)c1)C(=O)c1cc2scc(Br)c2n1-c1ccc(F)cc1 | 32 | Papp [2]: 4.1 ×10⁻⁶ cm/s; EC50 [3]: 3000 nM
8 | CN(C)CCN(Cc1ccc(Cl)c(Cl)c1)C(=O)c1cc2scc(C#N)c2n1-c1ccc(F)cc1 | 540 | –
9 | CN(C)CCn1c(C(=O)N(C)Cc2ccc(Cl)c(Cl)c2)c(-c2ccc(F)cc2)c2cscc2c1=O | 72 | –

Further compounds by falling IC50 [1], results first:

Row | IC50 [1] [nM] | SMILES | other results
10 | 2000 | CN(C)CCN(Cc1ccc(Cl)c(Cl)c1)C(=O)c1cc2sccc2n1-c1ccc(F)cc1 | –
11 | 1800 | CN(Cc1ccc(Cl)c(Cl)c1)C(=O)c1c(-c2ccc(F)cc2)c2cscc2c(=O)n1CCO | –
12 | 1500 | CN(Cc1ccc(Cl)c(Cl)c1)C(=O)c1c(-c2ccc(F)cc2)c2cscc2c(=O)n1C | IC50 [4]: 1500 nM
13 | 300 | CN(C)CCCn1c(C(=O)N(C)Cc2ccc(Cl)c(Cl)c2)c(-c2ccc(F)cc2)c2cscc2c1=O | –
14 | 140 | CN(C)CCN(Cc1ccc(Cl)c(Cl)c1)C(=O)c1cc2scc(C(F)(F)F)c2n1-c1ccc(F)cc1 | –
15 | 50 | CN(C)CCN(Cc1ccc(Cl)c(Cl)c1)C(=O)c1nc2cccc(Br)n2c1-c1ccc(F)cc1 | Papp [2]: 35.3 ×10⁻⁶ cm/s; EC50 [3]: 1540 nM

From ChEMBL document CHEMBL2412977, “Synthetic studies of centromere-associated protein-E (CENP-E) inhibitors: 1.Exploration of fused bicyclic core scaffolds using electrostatic potential map” (Bioorg Med Chem, 2013)
